From ChEMBL document CHEMBL4680175, “Sulfonamide-based ring-fused analogues for CAN508 as novel carbonic anhydrase inhibitors endowed with antitumor activity: Design, synthesis, and in vitro biological evaluation” (Eur J Med Chem, 2020)
Active and inactive are the calls of the source. No cut-off for these calls is given here.

What was measured:
Format in all cases: functional
MDA-MB-468 [1] = assay: Potency index, ratio of staurosporine IC50 to compound IC50 for antiproliferative activity against human MDA-MB-468 cells measured after 48 hrs under CoCl2-induced hypoxic condition by MTT assay
MDA-MB-468 [2] = assay: Potency index, ratio of staurosporine IC50 to compound IC50 for antiproliferative activity against human MDA-MB-468 cells measured after 48 hrs under normoxic condition by MTT assay
MCF7 [3] = assay: Induction of cell cycle arrest in human MCF7 cells assessed as decrease in S phase population at IC50 concentration incubated for 24 hrs by PI/RNase staining based flow cytometric analysis
Method in brief: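 Cells were washed in ice-cold PBS, fixed in ice-cold 70% ethanol, treated with 100 µg/mL RNase and stained with 40 µg/mL PI. DNA content was read by flow cytometry, with sub-G1 compared against control.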

MCF7 [4] = assay: Induction of apoptosis in human MCF7 cells assessed as fold increase in apoptotic cells by Annexin V-FITC/propidium iodide staining based flow cytometric analysis relative to control

SMILES | Ratio IC50 (MDA-MB-468 [1]) | Ratio IC50 (MDA-MB-468 [2]) | Activity (MCF7 [3]) | fold change (FC) (MCF7 [4])
Cc1ccc(-c2nc3c(/N=N/c4ccc(S(N)(=O)=O)cc4)c(N)nn3c(N)c2C#N)cc1 | 2.1 | 3.1 | – | –
N#Cc1c(-c2ccc(F)cc2)nc2c(/N=N/c3ccc(S(N)(=O)=O)cc3)c(N)nn2c1N | – | – | Active | 23
N#Cc1c(-c2ccc(Cl)cc2)nc2c(/N=N/c3ccc(S(N)(=O)=O)cc3)c(N)nn2c1N | – | – | Active | 18
